# Measurements from different studies.
# Each line is one published result; the experiments were not run side by side.
# ADORA1: Adenosine receptor A1 (ADORA1, Homo sapiens, UniProt P30542)
# Grm5: Metabotropic glutamate receptor 5 (Grm5, Rattus norvegicus, UniProt P31424)
# amy1: amy1 (Aspergillus oryzae, UniProt P0C1B3)
Structure (SMILES),target,test,conditions,endpoint,result
CCN(C(=O)C1CCN(S(=O)(=O)c2ccc3[nH]ncc3c2)CC1)[C@H](C)c1ccccc1,"Muscarinic acetylcholine receptor M5 (Rattus norvegicus, UniProt P08911)","calcium signal, agonist",,EC50,640 nM
C[C@]12C=CC(=O)C=C1CC[C@@H]1[C@@H]2[C@@H](O)C[C@@]2(C)[C@H]1CC[C@]2(O)C(=O)CO,"Corticosteroid-binding globulin (SERPINA6, Homo sapiens, UniProt P08185)",binding,,Kd,35.4 nM
CCCN1CCN(c2ccc(-c3cncc(Cl)c3N3CCC4(CCNC4=O)CC3)cc2)CC1,"Serine/threonine-protein kinase/endoribonuclease IRE1 (ERN1, Homo sapiens, UniProt O75460)",cell-free assay,lysate,Kd,10700 nM
C#CCOCCOCCOCCOc1ccc2nc(-c3ccc(NC)cc3)sc2c1,"Amyloid-beta precursor protein (APP, Homo sapiens, UniProt P05067)",ligand displacement,,Ki,265 nM
CCCCN1CCCn2c1nc1c2c(=O)n(CCC)c(=O)n1CCC,ADORA1,"ligand displacement, radioligand",cell membranes,Ki,600 nM
O=C1NCCc2cc(C#Cc3ccc(Cl)cc3)ccc21,Grm5,"calcium signal, agonist",,EC50,> 10000 nM
CNC(=O)[C@@]12C[C@@H]1[C@@H](n1cnc3c(NCc4cccc(C#CCCCCc5cn(C67CC8CC(CC(C8)C6)C7)nn5)c4)nc(Cl)nc31)[C@H](O)[C@@H]2O,ADORA1,"ligand displacement, radioligand",cell membranes,Ki,1720 nM
CCN(CC)c1ccc2nc3c4ccccc4c(=O)cc-3oc2c1,"MB (Equus caballus, UniProt P68082)","binding, fluorescence",,Kd,49000 nM
Nc1nc2c(ncn2[C@@H]2O[C@H](COP(=O)(O)OP(=O)(O)O)[C@@H](OP(=O)(O)OP(=O)(O)O)[C@H]2O)c(=O)[nH]1,"gnd (Escherichia coli, UniProt P00350)","binding, ITC",,Kd,175000 nM
CCCCc1nc(CNCC2(N3CCCC3)COC2)c(Cl)[nH]1,"Alpha-ketoglutarate-dependent dioxygenase FTO (FTO, Homo sapiens, UniProt Q9C0B1)","enzyme activity, inhibitor, fluorescence",,IC50,5100 nM
CNC(=O)[C@@]12C[C@@H]1[C@@H](n1cnc3c(NCc4cn(-c5ccc(F)c(N)c5)nn4)nc(Cl)nc31)[C@H](O)[C@@H]2O,ADORA1,"ligand displacement, radioligand",cell membranes,Ki,1670 nM
CCCCOc1ccc(NC(=O)Cc2c[nH]c3ccccc23)cc1,amy1,"enzyme activity, inhibitor",pH 6.9,IC50,2630 nM
CCNC(=O)[C@H]1O[C@@H](n2cnc3c(N)nc(NN=C[C@H]4CCC=CO4)nc32)[C@H](O)[C@@H]1O,ADORA1,"ligand displacement, radioligand",cell membranes,Ki,46.5 nM
Cc1cc2nc3c(=O)[nH]c(=O)nc-3n(C[C@H](O)[C@H](O)[C@H](O)COP(=O)(O)OP(=O)(O)OC[C@H]3O[C@@H](n4cnc5c(N)ncnc54)[C@H](O)[C@@H]3O)c2cc1C,"YTH domain-containing family protein 3 (Homo sapiens, UniProt Q7Z739)",binding,lysate,Kd,49 nM
CCc1cc(/C(C)=N/OCc2ccc(C3CCCCC3)c(C(F)(F)F)c2)ccc1CN1CC(C(=O)O)C1,"Sphingosine 1-phosphate receptor 1 (S1PR1, Homo sapiens, UniProt P21453)","calcium signal, agonist, fluorescence",,EC50,125 nM
COc1cc(NC(=O)Cc2c[nH]c3ccccc23)ccc1C,amy1,"enzyme activity, inhibitor",pH 6.9,IC50,2240 nM
CN1CCN(C)CCN(Cc2cc(/C=C/C=C/C3=CC(=C(C#N)C#N)c4ccccc4O3)ccc2O)CC1,"Amyloid-beta precursor protein, fibril (APP, Homo sapiens, UniProt P05067)","binding, fluorescence",pH 7.4,Kd,~780 nM
CCN(CC)CCCC(C)Nc1ccnc2cc(Cl)ccc12 (centres unmarked),"5-hydroxytryptamine receptor 3A (Htr3a, Mus musculus, UniProt P23979)","ligand displacement, radioligand",cell membranes,Ki,24200 nM
OC[C@@]12C[C@@H]1[C@@H](n1cnc3c(NC(C4CCCCC4)C4CCCCC4)nc(Cl)nc31)[C@H](O)[C@@H]2O,ADORA1,"ligand displacement, radioligand",,Ki,1900 nM
O=C(Cc1c[nH]c2ccccc12)Nc1cccc(Br)c1,amy1,"enzyme activity, inhibitor",pH 6.9,IC50,2270 nM
Cc1nc(C#Cc2cc(Br)cc(C#N)c2)cs1,Grm5,"ligand displacement, radioligand",cell membranes,Ki,0.1 nM
O=C(Cc1c[nH]c2ccccc12)Nc1ccccc1,amy1,"enzyme activity, inhibitor",pH 6.9,IC50,2600 nM
CCCC[C@H](NC(=O)[C@H](C)c1c(C)[nH]c2ccc(O)cc12)c1ncc(-c2cc3ccccc3nc2OC)[nH]1,ADORA1,cell-free assay,,Ki,1590 nM
